Key:
[1] = target: T1, Muscarinic acetylcholine receptor M2 (Homo sapiens, UniProt P08172); experiment: Compound was evaluated for its ability to displace [3H]- N-methyl-scopolamine ([3H]NMS) binding to cloned CHO cell lines expressing Muscarinic acetylcholine receptor M2; format: cell-based
T1 sequence (P08172 whole entry): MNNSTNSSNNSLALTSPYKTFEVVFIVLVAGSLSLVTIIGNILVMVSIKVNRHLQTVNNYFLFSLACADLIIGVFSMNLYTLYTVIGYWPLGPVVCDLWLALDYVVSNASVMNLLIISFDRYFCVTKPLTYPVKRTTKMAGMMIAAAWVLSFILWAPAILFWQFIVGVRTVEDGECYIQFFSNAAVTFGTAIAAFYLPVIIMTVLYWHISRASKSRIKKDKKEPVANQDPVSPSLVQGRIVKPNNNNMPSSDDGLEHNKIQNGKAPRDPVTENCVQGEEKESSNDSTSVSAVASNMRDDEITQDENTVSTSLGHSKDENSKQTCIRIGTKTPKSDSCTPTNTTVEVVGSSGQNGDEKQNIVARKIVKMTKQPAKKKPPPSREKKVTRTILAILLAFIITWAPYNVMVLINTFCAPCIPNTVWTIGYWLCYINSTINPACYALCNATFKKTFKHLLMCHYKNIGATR

[2] = system: Mus musculus; experiment: In vivo antinociceptive activity was measured using mouse grid shock (MGS) assay in mice upon subcutaneous administration; format: functional; settings: sc
Outline: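 Mice dosed sc by body weight, then shocked via stainless steel grid floor 30 min later. Vocalization detected acoustically. Percent increase in latency = (postdrug − predrug)/(cutoff − predrug) × 100 per animal, averaged per dose. Ten mice per dose and for controls. ED50 derived.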

[3] = target: T2, Muscarinic acetylcholine receptor M1 (Homo sapiens, UniProt P11229); experiment: (§1) Compound was evaluated for its ability to displace [3H]N-methylscopolamine ([3H]NMS) binding to cloned CHO cell lines expressing Muscarinic acetylcholine receptor M1; format: cell-based
T2 sequence (P11229 whole entry): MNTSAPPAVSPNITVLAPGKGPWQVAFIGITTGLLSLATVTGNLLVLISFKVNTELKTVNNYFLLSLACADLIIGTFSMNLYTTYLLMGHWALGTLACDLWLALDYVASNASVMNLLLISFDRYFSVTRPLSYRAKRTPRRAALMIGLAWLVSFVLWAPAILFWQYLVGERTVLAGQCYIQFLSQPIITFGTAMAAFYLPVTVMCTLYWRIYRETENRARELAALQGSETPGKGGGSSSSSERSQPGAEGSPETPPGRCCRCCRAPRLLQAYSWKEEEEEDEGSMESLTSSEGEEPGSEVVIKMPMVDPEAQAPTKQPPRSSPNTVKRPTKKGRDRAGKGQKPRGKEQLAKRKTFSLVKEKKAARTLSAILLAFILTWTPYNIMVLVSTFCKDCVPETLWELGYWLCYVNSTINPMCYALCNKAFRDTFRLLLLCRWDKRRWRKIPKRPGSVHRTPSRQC

[4] = target: Muscarinic acetylcholine receptor M3 (Homo sapiens, UniProt P20309); experiment: Compound was evaluated for its ability to displace [3H]N-methylscopolamine ([3H]NMS) binding to cloned CHO cell lines expressing Muscarinic acetylcholine receptor M3; format: cell-based
[5] = target: Muscarinic acetylcholine receptor; experiment: In vitro Binding affinity was measured on Muscarinic acetylcholine receptor on rat brain membranes using [3H]oxotremorine-M; parameters: species or system Membrane
Outline: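 Rat brain homogenate washed by 40000g centrifugation and resuspended in Hepes pH 7.4. Incubated with 1.0 nM (final) [3H]Oxo-M for 30 min at 25 °C. […] Filtered on glass fiber, washed with ice-cold buffer, scintillation counted. IC50 from at least four concentrations in triplicate, Hill equation.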

[6] = target: T3, Muscarinic acetylcholine receptor M4 (Homo sapiens, UniProt P08173); experiment: Compound was evaluated for its ability to displace [3H]- N-methyl-scopolamine ([3H]-NMS) binding to cloned CHO cell lines expressing Muscarinic acetylcholine receptor M4; format: cell-based
T3 sequence (P08173 whole entry): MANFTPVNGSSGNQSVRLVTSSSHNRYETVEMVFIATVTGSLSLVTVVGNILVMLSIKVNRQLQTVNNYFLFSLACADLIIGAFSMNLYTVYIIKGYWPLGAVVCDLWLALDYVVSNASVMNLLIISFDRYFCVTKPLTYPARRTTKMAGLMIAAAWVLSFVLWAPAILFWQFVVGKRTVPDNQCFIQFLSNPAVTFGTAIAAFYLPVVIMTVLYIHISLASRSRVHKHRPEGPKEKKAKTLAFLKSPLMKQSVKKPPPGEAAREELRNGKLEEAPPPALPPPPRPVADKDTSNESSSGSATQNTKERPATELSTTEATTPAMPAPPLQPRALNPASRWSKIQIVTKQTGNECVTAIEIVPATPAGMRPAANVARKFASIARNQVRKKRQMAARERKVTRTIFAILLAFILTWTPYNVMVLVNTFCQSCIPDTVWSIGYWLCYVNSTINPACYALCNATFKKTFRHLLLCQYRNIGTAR

[7] = system: Mus musculus; experiment: Compound was tested for its ability to induce salivation in mice upon subcutaneous administration; format: functional; settings: sc
Outline: (§2)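 Mice dosed sc, scored just before the 30-min postdrug grid-shock test. Salivation or tremor rated 0–3 per animal. Scores multiplied by number of mice, summed per group (n = 10), and expressed as % of maximum sum (30). ED50 derived.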

[8] = target: T4, Muscarinic acetylcholine receptor M5 (Homo sapiens, UniProt P08912); experiment: Compound was evaluated for its ability to displace [3H]- N-methyl-scopolamine ([3H]NMS) binding to cloned CHO cell lines expressing Muscarinic acetylcholine receptor M5; format: cell-based
T4 sequence (P08912 whole entry): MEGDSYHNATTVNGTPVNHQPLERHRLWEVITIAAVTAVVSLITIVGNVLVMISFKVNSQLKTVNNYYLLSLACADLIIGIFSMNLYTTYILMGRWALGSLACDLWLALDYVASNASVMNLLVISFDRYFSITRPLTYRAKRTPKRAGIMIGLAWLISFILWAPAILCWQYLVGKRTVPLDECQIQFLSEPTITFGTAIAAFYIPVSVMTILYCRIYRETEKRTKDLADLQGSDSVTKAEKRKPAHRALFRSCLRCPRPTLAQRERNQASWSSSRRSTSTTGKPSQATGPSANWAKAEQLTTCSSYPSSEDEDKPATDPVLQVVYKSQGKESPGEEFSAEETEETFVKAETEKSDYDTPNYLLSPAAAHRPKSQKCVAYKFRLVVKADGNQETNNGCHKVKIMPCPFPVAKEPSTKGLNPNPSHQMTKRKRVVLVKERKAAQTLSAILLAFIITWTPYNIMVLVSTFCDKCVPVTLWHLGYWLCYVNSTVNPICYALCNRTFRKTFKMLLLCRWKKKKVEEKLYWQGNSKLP

[9] = system: Mus musculus; experiment: Compound was tested for its ability to induce tremors in mice subcutaneous administration; format: functional; settings: sc; outline: as §2
[10] = target: T2, Muscarinic acetylcholine receptor M1; experiment: as §1; format: cell-based; remark: listed apart in the source
Outline: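 Membranes from CHO cells expressing cloned m1 receptor, prepared in 20 mM sodium phosphate pH 7.4 (200g spin, then 40000g for 45 min at 4 °C; stored −80 °C). 23–45 μg protein incubated with [3H]NMS (5 nM as added) and test compound for 2 h. WGA-coated SPA beads added, counted after a further 2 h.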

[11] = target: Muscarinic acetylcholine receptor; experiment: In vitro Binding affinity was measured against Muscarinic acetylcholine receptor on rat brain membranes using [3H]oxotremorine-M

Sequence of Muscarinic acetylcholine receptor M3 (P20309 whole entry): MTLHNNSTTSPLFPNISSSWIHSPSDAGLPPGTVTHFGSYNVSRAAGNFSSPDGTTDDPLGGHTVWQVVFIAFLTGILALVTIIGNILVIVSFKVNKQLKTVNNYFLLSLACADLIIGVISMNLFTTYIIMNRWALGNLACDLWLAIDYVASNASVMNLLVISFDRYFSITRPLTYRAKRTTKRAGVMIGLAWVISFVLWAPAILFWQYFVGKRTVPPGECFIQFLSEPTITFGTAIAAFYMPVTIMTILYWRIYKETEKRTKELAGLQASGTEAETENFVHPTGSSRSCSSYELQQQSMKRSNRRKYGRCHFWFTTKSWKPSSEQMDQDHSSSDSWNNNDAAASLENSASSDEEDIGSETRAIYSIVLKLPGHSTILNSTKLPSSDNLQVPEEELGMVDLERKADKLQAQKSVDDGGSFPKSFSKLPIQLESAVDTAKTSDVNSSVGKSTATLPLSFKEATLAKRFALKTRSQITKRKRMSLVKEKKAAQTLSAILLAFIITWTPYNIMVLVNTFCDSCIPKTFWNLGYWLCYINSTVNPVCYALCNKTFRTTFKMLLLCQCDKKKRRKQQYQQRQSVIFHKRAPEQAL

Compound	IC50 [5]	IC50 [10]	IC50 [1]	ED50 [2]	IC50 [3]	IC50 [4]	IC50 [6]	ED50 [7]	IC50 [8]	ED50 [9]	IC50 [11]
COC(=O)C1=CCCN(C)C1 [ARECOLINE]	–	–	–	16 mg/kg	–	–	–	15 mg/kg	–	15 mg/kg	–
CSc1nsnc1C1=C(C)CCN(C)C1	> 0.5 µM	–	100 µM	> 30 mg/kg	> 100 µM	> 100 µM	> 100 µM	> 30 mg/kg	100 µM	> 30 mg/kg	–
O=C1CCCN1CC#CCN1CCCC1 [OXOTREMORINE]	–	–	0.4 µM	0.038 mg/kg	9 µM	17 µM	5 µM	0.2 mg/kg	8 µM	0.2 mg/kg	0.005 µM
CN1CCC2=C(C1)c1nsnc1SC2	0.0278 µM	–	2.2 µM	10.4 mg/kg	20.5 µM	9.7 µM	14.5 µM	13 mg/kg	23 µM	> 30 mg/kg	–

Further lines, with some results ahead:

IC50 [5]	IC50 [10]	Compound	IC50 [1]	ED50 [2]	IC50 [3]	IC50 [4]	IC50 [6]	ED50 [7]	IC50 [8]	ED50 [9]	IC50 [11]
0.0445 µM	–	c1cc2nsnc2c2c1CCNC2	6.7 µM	4.4 mg/kg	100 µM	100 µM	100 µM	5.1 mg/kg	100 µM	6.4 mg/kg	–
0.0355 µM	–	C1Cc2sc3nsnc3c2CN1	–	4.6 mg/kg	–	–	–	8.8 mg/kg	–	15.8 mg/kg	–
0.0045 µM	1.8 µM	CSc1nsnc1C1=CCCN(C)C1	0.48 µM	4 mg/kg	–	1.6 µM	1.2 µM	6 mg/kg	2.1 µM	> 10 mg/kg	–
0.0076 µM	–	CSc1nsnc1C1=CCCNC1	–	1.8 mg/kg	–	–	–	7.4 mg/kg	–	4.5 mg/kg	–

— ChEMBL document CHEMBL1131636, “Conformationally constrained analogues of the muscarinic agonist 3-(4-(methylthio)-1,2,5-thiadiazol-3-yl)-1,2,5,6-tetrahydro-1-methylpyr idine. Synthesis, receptor affinity, and antinociceptive activity” (J Med Chem, 1998)
